According to ChEMBL document CHEMBL1155498, “Glycine amides as PPARalpha agonists” (Bioorg Med Chem Lett, 2010):
≈ marks a conversion by molar mass, not a printed value. One block for each molecule: values may come before it.

Assays:
[1] = biological target: T1, Peroxisome proliferator-activated receptor alpha (Homo sapiens, UniProt Q07869); test: Agonist activity at Gal4-fused human PPARalpha; assay type: functional
T1 sequence (Q07869 whole entry): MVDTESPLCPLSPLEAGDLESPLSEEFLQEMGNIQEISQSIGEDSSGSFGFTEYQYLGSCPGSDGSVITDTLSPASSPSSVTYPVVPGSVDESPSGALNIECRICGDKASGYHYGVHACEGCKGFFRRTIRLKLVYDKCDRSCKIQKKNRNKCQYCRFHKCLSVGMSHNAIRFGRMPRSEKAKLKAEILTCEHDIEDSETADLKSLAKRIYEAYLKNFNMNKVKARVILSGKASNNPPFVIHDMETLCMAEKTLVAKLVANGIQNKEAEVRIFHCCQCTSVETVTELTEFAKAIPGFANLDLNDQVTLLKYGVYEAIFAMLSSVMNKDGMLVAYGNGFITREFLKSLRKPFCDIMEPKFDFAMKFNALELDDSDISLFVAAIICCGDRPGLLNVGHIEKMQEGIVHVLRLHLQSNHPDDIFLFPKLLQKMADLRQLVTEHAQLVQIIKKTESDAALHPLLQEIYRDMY

Mus musculus [2] = test: Reduction in triglyceride level in human ApoA1 transgenic mouse at 0.6 mg/kg, po for 7 days relative to control; assay type: functional; design: scale not given: the % may be the effect or the level left
Procedure, shortened: (§1)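 Male transgenic hAPO-A1 C57BL/6 mice, n = 10 per dose. Dosed orally once daily for 7 d at 0.6, 2 or 6 mg/kg in Solutol HS15 + ethanol + 0.9% brine (1+1+8), 10 ml/kg. Serum triglycerides and total cholesterol measured photometrically against vehicle control. Total cholesterol serves as a surrogate for HDL.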

[3] = biological target: T2, Peroxisome proliferator-activated receptor delta (Homo sapiens, UniProt Q03181); test: Agonist activity at Gal4-fused human PPARdelta; assay type: functional
T2 sequence (Q03181 whole entry): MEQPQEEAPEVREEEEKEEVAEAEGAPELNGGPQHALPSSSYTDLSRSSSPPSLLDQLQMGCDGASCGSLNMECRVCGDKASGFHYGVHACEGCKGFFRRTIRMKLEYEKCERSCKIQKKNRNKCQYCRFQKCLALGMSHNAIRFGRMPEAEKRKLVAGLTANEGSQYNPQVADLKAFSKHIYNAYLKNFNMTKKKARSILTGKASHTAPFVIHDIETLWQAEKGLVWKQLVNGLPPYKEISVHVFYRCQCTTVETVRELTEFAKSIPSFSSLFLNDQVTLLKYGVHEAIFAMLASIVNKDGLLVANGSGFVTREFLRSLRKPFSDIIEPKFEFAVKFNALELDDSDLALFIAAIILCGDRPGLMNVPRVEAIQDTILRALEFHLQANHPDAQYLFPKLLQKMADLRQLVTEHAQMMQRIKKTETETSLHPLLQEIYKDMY

[4] = Aqueous solubility of the compound; assay type: physicochemical
[5] = biological target: T3, Peroxisome proliferator-activated receptor gamma (Mus musculus, UniProt P37238); test: Agonist activity at Gal4-fused mouse PPARgamma; assay type: functional
T3 sequence (P37238 whole entry): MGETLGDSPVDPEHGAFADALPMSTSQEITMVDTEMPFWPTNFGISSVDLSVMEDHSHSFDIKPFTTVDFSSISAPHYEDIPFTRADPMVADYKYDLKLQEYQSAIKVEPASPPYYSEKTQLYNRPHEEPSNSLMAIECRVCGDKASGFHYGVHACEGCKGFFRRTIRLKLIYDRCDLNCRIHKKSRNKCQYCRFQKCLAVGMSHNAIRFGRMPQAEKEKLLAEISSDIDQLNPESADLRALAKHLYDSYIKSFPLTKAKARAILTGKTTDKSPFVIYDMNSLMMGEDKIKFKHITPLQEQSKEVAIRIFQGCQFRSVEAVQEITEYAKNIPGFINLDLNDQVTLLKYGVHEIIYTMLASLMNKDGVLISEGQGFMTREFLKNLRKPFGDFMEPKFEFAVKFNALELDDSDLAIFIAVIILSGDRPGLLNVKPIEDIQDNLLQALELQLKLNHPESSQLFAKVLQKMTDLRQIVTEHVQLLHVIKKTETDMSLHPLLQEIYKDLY

[6] = biological target: T4, Peroxisome proliferator-activated receptor alpha (Mus musculus, UniProt P23204); test: Agonist activity at Gal4-fused mouse PPARalpha; assay type: functional
T4 sequence (P23204 whole entry): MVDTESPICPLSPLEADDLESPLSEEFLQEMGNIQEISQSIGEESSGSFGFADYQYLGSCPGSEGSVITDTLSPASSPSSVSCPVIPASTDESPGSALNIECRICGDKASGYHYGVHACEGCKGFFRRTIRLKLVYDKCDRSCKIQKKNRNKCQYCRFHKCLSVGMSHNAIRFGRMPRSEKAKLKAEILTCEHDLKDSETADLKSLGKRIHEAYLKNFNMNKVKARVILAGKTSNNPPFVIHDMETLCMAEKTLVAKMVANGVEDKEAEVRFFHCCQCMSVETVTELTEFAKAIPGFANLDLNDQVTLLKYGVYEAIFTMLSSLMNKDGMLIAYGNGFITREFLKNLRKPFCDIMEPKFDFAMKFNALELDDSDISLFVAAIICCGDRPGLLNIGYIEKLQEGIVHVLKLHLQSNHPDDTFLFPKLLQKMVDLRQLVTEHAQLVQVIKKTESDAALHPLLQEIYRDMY

Albumin = Albumin (Homo sapiens, UniProt P02768); test: Binding affinity to human serum albumin; assay type: ADME; settings: isolated protein
[7] = AUC in NMRI mouse at 10 mg/kg, po; assay type: ADME, organism-based; design: dose 10 mg/kg, route oral; settings: plasma
Procedure, shortened: (§2)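 Male NMRI mice (n = 3) dosed orally at 10 mg/kg as a suspension in 20% PEG 400 (5 ml/kg). Plasma sampled at 7 time points up to 6 h. Concentrations dose-normalised to 1 mg/kg. Bioavailability taken against an iv arm (3 mg/kg, 20% PEG400, n = 3).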

Mus musculus [8] = test: Reduction in triglyceride level in human ApoA1 transgenic mouse at 2 mg/kg, po for 7 days relative to control; assay type: functional; design: scale not given: the % may be the effect or the level left; procedure, shortened: as §1
[9] = biological target: T5, Peroxisome proliferator-activated receptor gamma (Homo sapiens, UniProt P37231); test: Agonist activity at Gal4-fused human PPARgamma
T5 sequence (P37231 whole entry): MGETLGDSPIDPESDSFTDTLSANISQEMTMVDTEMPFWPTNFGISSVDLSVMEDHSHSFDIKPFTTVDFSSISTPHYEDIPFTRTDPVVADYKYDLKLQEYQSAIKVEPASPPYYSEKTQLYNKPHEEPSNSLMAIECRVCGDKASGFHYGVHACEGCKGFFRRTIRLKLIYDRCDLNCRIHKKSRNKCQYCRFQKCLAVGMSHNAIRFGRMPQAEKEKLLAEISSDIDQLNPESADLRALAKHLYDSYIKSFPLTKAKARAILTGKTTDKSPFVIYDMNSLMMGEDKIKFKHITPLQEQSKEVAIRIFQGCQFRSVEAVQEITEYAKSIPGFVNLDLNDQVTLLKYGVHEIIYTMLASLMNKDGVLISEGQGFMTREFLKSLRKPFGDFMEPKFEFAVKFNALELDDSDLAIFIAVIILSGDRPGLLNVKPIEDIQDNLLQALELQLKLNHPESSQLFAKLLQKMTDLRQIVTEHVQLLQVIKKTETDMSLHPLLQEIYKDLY

Mus musculus [10] = test: Increase in total cholesterol level in human ApoA1 transgenic mouse at 0.6 mg/kg, po for 7 days (RVb = 29 %); assay type: functional; procedure, shortened: as §1
[11] = Tmax in NMRI mouse at 10 mg/kg, po; assay type: ADME, organism-based; design: dose 10 mg/kg, route oral; settings: in vivo; procedure, shortened: as §2
Mus musculus [12] = test: Increase in total cholesterol level in human ApoA1 transgenic mouse at 2 mg/kg, po for 7 days (RVb = 29 %); assay type: functional; procedure, shortened: as §1
[13] = Oral bioavailability in NMRI mouse at 10 mg/kg; assay type: ADME, organism-based; settings: in vivo; procedure, shortened: as §2
[14] = Half life in NMRI mouse at 3 mg/kg, iv; assay type: ADME, organism-based; design: dose 3 mg/kg, route intravenous; settings: in vivo
Procedure, shortened: (§3)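 Male NMRI mice (n = 3) given 3 mg/kg iv in 20% PEG400. Plasma concentration–time profile followed over about 6 h. Concentrations dose-normalised to 1 mg/kg.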

[15] = Clearance in NMRI mouse at 3 mg/kg, iv; assay type: ADME, organism-based; design: dose 3 mg/kg, route intravenous; settings: in vivo; procedure, shortened: as §3
Mus musculus [16] = test: Increase in total cholesterol level in human ApoA1 transgenic mouse at 6 mg/kg, po for 7 days (RVb = 29 %); assay type: functional; procedure, shortened: as §1
[17] = biological target: T6, Peroxisome proliferator-activated receptor delta (Mus musculus, UniProt P35396); test: Agonist activity at Gal4-fused mouse PPARdelta; assay type: functional
T6 sequence (P35396 whole entry): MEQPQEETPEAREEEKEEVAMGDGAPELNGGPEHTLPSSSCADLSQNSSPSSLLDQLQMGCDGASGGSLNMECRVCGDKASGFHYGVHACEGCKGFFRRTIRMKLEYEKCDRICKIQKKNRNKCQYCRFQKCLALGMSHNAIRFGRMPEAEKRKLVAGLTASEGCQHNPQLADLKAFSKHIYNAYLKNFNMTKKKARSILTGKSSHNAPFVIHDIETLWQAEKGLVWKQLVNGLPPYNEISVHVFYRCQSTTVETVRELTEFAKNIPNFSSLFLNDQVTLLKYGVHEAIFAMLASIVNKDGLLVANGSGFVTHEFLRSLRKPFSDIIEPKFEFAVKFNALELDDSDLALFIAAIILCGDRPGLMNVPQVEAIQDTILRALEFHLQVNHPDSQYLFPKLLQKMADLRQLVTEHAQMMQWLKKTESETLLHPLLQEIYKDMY

Albumin, sequence (P02768 whole entry): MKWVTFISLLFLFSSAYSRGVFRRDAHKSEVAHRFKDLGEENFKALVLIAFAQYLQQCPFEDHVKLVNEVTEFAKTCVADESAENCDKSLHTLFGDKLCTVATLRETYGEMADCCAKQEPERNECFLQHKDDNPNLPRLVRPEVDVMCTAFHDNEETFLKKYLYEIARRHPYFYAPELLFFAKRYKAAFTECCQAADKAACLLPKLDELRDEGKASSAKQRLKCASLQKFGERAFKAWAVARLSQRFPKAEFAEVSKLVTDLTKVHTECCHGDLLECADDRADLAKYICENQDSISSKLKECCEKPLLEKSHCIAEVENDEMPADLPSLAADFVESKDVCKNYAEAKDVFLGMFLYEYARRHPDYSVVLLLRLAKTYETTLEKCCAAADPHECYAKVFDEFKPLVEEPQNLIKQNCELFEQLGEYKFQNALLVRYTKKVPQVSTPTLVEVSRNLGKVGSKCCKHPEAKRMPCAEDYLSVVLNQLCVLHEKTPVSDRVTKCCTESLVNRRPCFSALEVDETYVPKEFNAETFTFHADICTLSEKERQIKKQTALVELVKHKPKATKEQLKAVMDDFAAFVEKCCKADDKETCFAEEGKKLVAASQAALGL

EC50 [1]: > 25 µM
Structure (SMILES): CCCCCCCN(CC(=O)Nc1ccc(C)cc1C)Cc1ccc(OC(C)(C)C(=O)O)cc1

EC50 [1]: 0.9 µM
Structure (SMILES): COc1ccc(CN(CC(=O)Nc2ccc(C)cc2C)Cc2ccc(OC(C)(C)C(=O)O)cc2)cc1

EC50 [1]: 7 µM
Structure (SMILES): CC(C)(Oc1ccc(CN(CC(=O)NCc2ccccc2Cl)Cc2ccco2)cc1)C(=O)O

EC50 [1]: 2 µM
Structure (SMILES): Cc1ccccc1NC(=O)CN(Cc1ccc(OC(C)(C)C(=O)O)cc1)Cc1ccco1

EC50 [1]: 0.6 µM
Structure (SMILES): Cc1ccc(C)c(NC(=O)CN(Cc2ccc(OC(C)(C)C(=O)O)cc2)Cc2ccco2)c1

EC50 [1]: 0.3 µM
Structure (SMILES): COc1ccc(OC)c(NC(=O)CN(Cc2ccc(OC(C)(C)C(=O)O)cc2)Cc2ccco2)c1

EC50 [1]: 3 µM
Structure (SMILES): COc1cccc(NC(=O)CN(Cc2ccc(OC(C)(C)C(=O)O)cc2)Cc2ccco2)c1

EC50 [1]: 1.5 µM
Structure (SMILES): CC(C)(Oc1ccc(CN(CC(=O)Nc2ccc(F)cc2F)Cc2ccco2)cc1)C(=O)O

EC50 [1]: > 25 µM
Structure (SMILES): CC(C)(Oc1ccc(CN(CC(=O)Nc2ccccn2)Cc2ccco2)cc1)C(=O)O

EC50 [1]: 13 µM
Structure (SMILES): CC(C)(Oc1ccc(CN(CC(=O)NCc2ccccc2)Cc2ccco2)cc1)C(=O)O

EC50 [1]: 0.7 µM
Structure (SMILES): Cc1ccc(NC(=O)CN(Cc2ccc(OC(C)(C)C(=O)O)cc2)Cc2cccs2)c(C)c1

Structure (SMILES): Cc1ccc(NC(=O)CN(Cc2ccc(OC(C)(C)C(=O)O)cc2)Cc2ccco2)c(C)c1
Activity (Mus musculus [2]): -3%
EC50 [3]: 6 µM
solubility [4]: 500 µg/mL (≈ 1110 µM)
EC50 [5]: 0.3 µM
EC50 [6]: 0.02 µM
Activity (Albumin): 10 µM
AUC [7]: 370 ng·h/mL
Activity (Mus musculus [8]): -20%
EC50 [9]: 0.8 µM
Activity (Mus musculus [10]): 58%
EC50 [1]: 0.02 µM
Tmax [11]: 0.5 h
Activity (Mus musculus [12]): 74%
bioavailability [13]: 20%
half-life [14]: 2 h
clearance [15]: 89.2 mL/min/kg
Activity (Mus musculus [16]): 91%
EC50 [17]: 2 µM

EC50 [1]: 1 µM
Structure (SMILES): Cc1ccc(NC(=O)CN(Cc2ccccc2)Cc2ccc(OC(C)(C)C(=O)O)cc2)c(C)c1

EC50 [1]: 1 µM
Structure (SMILES): CCCN(CC(=O)Nc1ccc(C)cc1C)Cc1ccc(OC(C)(C)C(=O)O)cc1

EC50 [1]: 10 µM
Structure (SMILES): CCCCN(CC(=O)Nc1ccc(C)cc1C)Cc1ccc(OC(C)(C)C(=O)O)cc1

Structure (SMILES): CCCCCCCN(CCc1ccc(SC(C)(C)C(=O)O)cc1)C(=O)Nc1ccc(F)cc1F [GSK-9578]
EC50 [3]: 2 µM
solubility [4]: 100 µg/mL (≈ 203 µM)
EC50 [5]: 2.5 µM
EC50 [6]: 0.01 µM
Activity (Albumin): 1.3 µM
EC50 [17]: 2 µM
